Legend:
[1] = organism: Canis familiaris; test: Effective dose required to inhibit 50% of apomorphine effect; type: functional; conditions: Canis lupus familiaris
Procedure, shortened: (§1)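 Dogs received oral test article, then were challenged with apomorphine, and vomiting frequency was counted; saline controls were run. ED50 with 95% confidence limits was derived by probit analysis. Significance versus control was tested by Student's t test.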

[2] = test system: Canis familiaris; test: Compound was tested for anti-apomorphine effect in 2 dogs and the vomiting frequency expressed at a dose of 1.0 mg/kg perorally.; type: functional, Canis lupus familiaris; conditions: route oral; procedure, shortened: as §1
[3] = biological target: Serotonin 1 (5-HT1) receptor (Rattus norvegicus, UniProt P28564+P30940+P19327+P28565); test: Inhibitory activity against 5-hydroxytryptamine 1 receptor by 3H ligand binding experiments.; type: protein assay
Procedure, shortened: (§2)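 Competition binding on rat brain synaptic membranes at 10 mg wet tissue per assay, with compounds at 0.01–1000 μM. Radioligand and tissue: S1, [3H]serotonin, frontal cortex; S2, [3H]spiperone, frontal cortex; α1, [3H]WB-4101, whole brain; α2, [3H]clonidine, whole brain. Assays ended by rapid filtration and scintillation counting. IC50 was derived by probit analysis.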

[4] = test system: Rattus norvegicus; test: Gastric emptying of phenol red semisolid meal in rats at dose of 2.0 mg/kg, administered perorally.; type: functional; conditions: route oral
[5] = biological target: T1, Adrenergic receptor alpha-1 (Rattus norvegicus, UniProt P15823+P23944+P43140); test: Inhibitory activity against Alpha-1 adrenergic receptor by 3H ligand binding experiments.; type: protein assay; procedure, shortened: as §2
T1 sequence (P15823 whole entry): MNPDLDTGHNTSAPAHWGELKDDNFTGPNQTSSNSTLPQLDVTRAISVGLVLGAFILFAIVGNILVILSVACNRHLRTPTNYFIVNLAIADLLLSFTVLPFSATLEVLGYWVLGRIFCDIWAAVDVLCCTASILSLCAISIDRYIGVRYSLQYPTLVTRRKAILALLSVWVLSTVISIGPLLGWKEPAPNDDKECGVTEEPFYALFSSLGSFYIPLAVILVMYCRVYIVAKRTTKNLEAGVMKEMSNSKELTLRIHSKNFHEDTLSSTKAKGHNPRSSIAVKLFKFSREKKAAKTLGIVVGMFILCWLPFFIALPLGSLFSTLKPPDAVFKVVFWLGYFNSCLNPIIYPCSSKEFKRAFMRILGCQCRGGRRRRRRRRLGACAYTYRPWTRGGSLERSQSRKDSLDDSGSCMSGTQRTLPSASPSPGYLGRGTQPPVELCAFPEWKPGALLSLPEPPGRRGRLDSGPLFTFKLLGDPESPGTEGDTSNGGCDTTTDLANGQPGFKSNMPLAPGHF
T1 sequence (P23944 whole entry): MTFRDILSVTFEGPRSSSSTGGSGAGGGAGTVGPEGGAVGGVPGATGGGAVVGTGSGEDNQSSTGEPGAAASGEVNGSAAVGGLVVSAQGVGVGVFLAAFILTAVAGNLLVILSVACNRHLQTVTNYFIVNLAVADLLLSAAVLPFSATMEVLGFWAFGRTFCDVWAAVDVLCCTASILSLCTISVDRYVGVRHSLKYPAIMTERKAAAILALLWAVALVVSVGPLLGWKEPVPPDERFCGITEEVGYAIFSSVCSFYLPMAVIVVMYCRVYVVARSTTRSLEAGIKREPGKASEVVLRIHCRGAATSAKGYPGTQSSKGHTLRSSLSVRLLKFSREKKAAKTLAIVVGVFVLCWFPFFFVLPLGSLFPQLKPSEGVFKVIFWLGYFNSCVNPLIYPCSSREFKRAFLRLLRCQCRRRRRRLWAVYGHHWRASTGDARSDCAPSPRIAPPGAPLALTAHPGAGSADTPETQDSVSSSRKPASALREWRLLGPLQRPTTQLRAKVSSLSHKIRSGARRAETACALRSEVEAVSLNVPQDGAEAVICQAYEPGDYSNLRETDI
T1 sequence (P43140 whole entry): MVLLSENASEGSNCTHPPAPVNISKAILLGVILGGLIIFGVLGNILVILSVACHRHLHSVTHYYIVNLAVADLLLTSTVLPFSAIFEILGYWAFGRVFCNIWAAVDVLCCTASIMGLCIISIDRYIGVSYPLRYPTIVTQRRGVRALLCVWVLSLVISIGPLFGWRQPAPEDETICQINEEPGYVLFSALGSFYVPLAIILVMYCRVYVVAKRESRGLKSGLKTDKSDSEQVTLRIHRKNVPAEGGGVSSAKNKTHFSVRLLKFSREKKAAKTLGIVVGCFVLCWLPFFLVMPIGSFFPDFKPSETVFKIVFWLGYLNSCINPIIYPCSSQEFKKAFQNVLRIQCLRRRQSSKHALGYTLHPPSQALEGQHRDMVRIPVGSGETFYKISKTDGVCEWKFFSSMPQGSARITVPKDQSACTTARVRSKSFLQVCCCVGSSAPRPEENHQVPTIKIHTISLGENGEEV

[6] = test system: Canis familiaris; test: Compound was tested for anti-apomorphine effect in 3 dogs and the vomiting frequency expressed at a dose of 0.2 mg/kg perorally.; type: functional, Canis lupus familiaris; conditions: route oral; procedure, shortened: as §1
[7] = test system: Canis familiaris; test: Compound was tested for anti-apomorphine effect in 3 dogs and the vomiting frequency expressed at a dose of 2.0 mg/kg perorally.; type: functional, Canis lupus familiaris; conditions: route oral; procedure, shortened: as §1
[8] = biological target: T2, Adrenergic receptor alpha-2 (Rattus norvegicus, UniProt P22086+P19328+P22909); test: Inhibitory activity against alpha-2 adrenergic receptor by 3H ligand binding experiments.; type: protein assay
T2 sequence (P22086 whole entry): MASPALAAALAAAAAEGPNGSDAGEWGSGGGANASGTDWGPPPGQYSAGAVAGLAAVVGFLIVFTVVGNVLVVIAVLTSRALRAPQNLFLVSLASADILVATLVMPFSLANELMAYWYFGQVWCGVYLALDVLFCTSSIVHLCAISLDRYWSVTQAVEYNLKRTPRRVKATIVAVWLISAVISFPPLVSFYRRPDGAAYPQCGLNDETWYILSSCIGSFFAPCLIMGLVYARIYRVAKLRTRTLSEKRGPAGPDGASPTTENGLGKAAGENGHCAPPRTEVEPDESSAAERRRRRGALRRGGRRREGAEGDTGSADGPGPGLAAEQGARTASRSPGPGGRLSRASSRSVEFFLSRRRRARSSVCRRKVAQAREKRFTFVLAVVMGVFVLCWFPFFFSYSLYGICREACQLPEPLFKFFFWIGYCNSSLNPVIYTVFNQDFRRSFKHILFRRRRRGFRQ
T2 sequence (P19328 whole entry): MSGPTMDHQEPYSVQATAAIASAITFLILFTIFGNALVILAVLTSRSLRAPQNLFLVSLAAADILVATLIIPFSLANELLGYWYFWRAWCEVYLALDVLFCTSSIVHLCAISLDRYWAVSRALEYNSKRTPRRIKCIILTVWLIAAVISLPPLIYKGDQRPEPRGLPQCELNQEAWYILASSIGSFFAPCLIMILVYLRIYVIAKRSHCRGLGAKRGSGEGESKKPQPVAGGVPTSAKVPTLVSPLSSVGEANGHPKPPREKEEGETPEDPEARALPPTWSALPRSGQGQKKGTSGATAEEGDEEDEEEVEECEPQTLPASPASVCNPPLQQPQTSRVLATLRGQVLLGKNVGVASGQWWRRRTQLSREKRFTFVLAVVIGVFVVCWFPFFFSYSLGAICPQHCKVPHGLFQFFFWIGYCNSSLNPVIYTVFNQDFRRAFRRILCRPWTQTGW
T2 sequence (P22909 whole entry): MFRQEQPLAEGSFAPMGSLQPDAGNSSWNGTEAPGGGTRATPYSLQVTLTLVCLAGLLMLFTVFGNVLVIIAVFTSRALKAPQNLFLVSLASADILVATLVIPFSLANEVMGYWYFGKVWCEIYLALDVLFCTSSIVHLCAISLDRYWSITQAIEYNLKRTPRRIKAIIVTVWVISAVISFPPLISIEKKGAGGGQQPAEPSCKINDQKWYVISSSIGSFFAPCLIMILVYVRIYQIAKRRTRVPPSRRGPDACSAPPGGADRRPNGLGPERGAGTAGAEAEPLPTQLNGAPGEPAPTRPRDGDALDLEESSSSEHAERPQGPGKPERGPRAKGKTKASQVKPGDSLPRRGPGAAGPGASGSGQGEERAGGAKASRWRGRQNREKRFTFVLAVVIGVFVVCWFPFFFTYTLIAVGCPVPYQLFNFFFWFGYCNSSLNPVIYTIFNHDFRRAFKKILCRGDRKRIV

[9] = test system: Canis familiaris; test: Compound was tested for anti-apomorphine effect in 3 dogs and the vomiting frequency expressed at a dose of 0.5 mg/kg perorally.; type: functional, Canis lupus familiaris; conditions: route oral; procedure, shortened: as §1
[10] = test system: Canis familiaris; test: Compound was tested for anti-apomorphine effect in 3 dogs and the vomiting frequency expressed at a dose of 1.0 mg/kg perorally.; type: functional, Canis lupus familiaris; conditions: route oral; procedure, shortened: as §1
[11] = organism: Canis familiaris; test: Effective dose required to inhibit 50% of apomorphine effect(95% confidence limits); type: functional; conditions: Canis lupus familiaris
Procedure, shortened: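 Dogs were given the test drug orally, with saline controls, and then challenged with apomorphine. Vomiting frequency was counted in groups of 2–8 dogs per dose. ED50 and its 95% confidence limits were obtained by probit analysis. Significance against controls used Student's t test.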

[12] = test system: Canis familiaris; test: Compound was tested for anti-apomorphine effect in 8 dogs and the vomiting frequency expressed at a dose of 1.0 mg/kg perorally.; type: functional, Canis lupus familiaris; conditions: route oral; procedure, shortened: as §1
[13] = test system: Canis familiaris; test: Compound was tested for anti-apomorphine effect in 8 dogs and the vomiting frequency expressed at a dose of 10.0 mg/kg perorally.; type: functional, Canis lupus familiaris; conditions: route oral; procedure, shortened: as §1
[14] = biological target: D(2) dopamine receptor (Rattus norvegicus, UniProt P61169); test: Inhibitory activity against dopamine receptor D2 by 3H ligand binding experiments.
Sequence of D(2) dopamine receptor (P61169 whole entry): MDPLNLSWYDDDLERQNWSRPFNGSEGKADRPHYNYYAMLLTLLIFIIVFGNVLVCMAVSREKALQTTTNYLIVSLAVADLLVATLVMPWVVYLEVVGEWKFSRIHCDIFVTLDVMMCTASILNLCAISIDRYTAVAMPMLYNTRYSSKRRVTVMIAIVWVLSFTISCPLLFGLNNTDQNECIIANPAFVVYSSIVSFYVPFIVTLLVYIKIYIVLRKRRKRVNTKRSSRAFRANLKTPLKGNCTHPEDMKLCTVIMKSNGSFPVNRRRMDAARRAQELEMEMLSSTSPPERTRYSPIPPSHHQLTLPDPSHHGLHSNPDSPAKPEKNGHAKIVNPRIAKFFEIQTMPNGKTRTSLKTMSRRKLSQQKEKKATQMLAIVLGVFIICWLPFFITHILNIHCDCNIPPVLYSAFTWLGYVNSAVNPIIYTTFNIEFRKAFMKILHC
Procedure, shortened: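 Competition binding used rat striatal synaptic membranes (10 mg wet tissue per assay) with [3H]spiperone. Test compounds spanned 0.01–1000 μM. Assays were started by adding tissue and stopped by rapid glass-fibre filtration with ice-cold buffer washes. Filters were solubilised and radioactivity counted.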

[15] = biological target: Serotonin 2 (5-HT2) receptor (Rattus norvegicus, UniProt P30994+P08909+P14842); test: Inhibitory activity against 5-hydroxytryptamine 2 receptor by 3H ligand binding experiments.; type: protein assay

| SMILES | ED50 [1] [mg/kg] | Vomiting frequency [2] | IC50 [3] [µM] | GE [4] [%] | IC50 [5] [µM] | Vomiting frequency [6] | Vomiting frequency [7] | IC50 [8] [µM] | Vomiting frequency [9] | Vomiting frequency [10] | ED50 [11] [mg/kg] | Vomiting frequency [12] | Vomiting frequency [13] | IC50 [14] [µM] | IC50 [15] [µM] |
| --- | --- | --- | --- | --- | --- | --- | --- | --- | --- | --- | --- | --- | --- | --- | --- |
| COc1cc(N)c(Cl)cc1C(=O)NC1CCN(CCCOc2ccc(F)cc2)CC1OC (configuration not stated) [CISAPRIDE] | > 1 | 6 | 4.47 | 47 | 0.11 | – | – | – | – | – | – | – | – | – | – |
| CCN(CC)CCNC(=O)c1cc(Cl)c(N)cc1OC [METOCLOPRAMIDE] | – | – | 7.8 | 21 | 32.8 | 7.7 | 0.3 | 7.7 | 4 | 1.3 | 0.45 | – | – | – | – |
| CCOc1cc(N)c(Cl)cc1C(=O)NCC1CN(Cc2ccc(F)cc2)CCO1.O=C(O)CC(O)(CC(=O)O)C(=O)O (configuration not stated) [MOSAPRIDE CITRATE] | > 10 | – | > 100 | – | > 100 | – | – | > 10 | – | – | – | 6.4 | 6.3 | > 100 | > 100 |

— ChEMBL document CHEMBL1125819, “Novel benzamides as selective and potent gastrokinetic agents. 2. Synthesis and structure-activity relationships of 4-amino-5-chloro-2-ethoxy-N-[[4-(4-fluorobenzyl)-2- morpholinyl]methyl] benzamide citrate (AS-4370) and related compounds” (J Med Chem, 1991)
